A selection: hits, their analogues and other compounds. The true share with any hit is near 3.1%.
KCNK9 inh – KCNK9 potassium channel inhibitors, primary screen, HEK293 cells, thallium flux; Potassium channel subfamily K member 9 (Homo sapiens), Q9NPC2; FluxOR thallium flux fluorescence; active compounds read low; B-score at 10 µM; hit rate 1.2% among 310,000;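 active = ratio B-score over 3 SD below the library mean, with starting fluorescence within 5 SD of its mean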;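 note: negative B-score means less thallium flux so channel inhibition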
hERG rescue – hERG rescue from dofetilide block, primary screen, cell-based, CHO-hERG, FluxOR thallium flux, dofetilide IC70 | dofetilide IC70 present | activation (rescue from dofetilide block), less the hit threshold, % at 10 µM | Voltage-gated inwardly rectifying potassium channel KCNH2 (Homo sapiens), Q12809 | hit rate 0.51% among 310,000;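 active = activation above the mean of controls blocked by dofetilide plus 5 SD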;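 note: thallium influx through hERG after potassium depolarization seen as dye fluorescence rise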
KCNK3 inh – human KCNK3 channel inhibitors, primary screen, CHO cells, FluxOR thallium flux, B-score | Potassium channel subfamily K member 3 (Homo sapiens), O14649 | FluxOR fluorescence; active compounds read low | B-score at 10 µM | hit rate 0.84% among 340,000 | AID 602410, 2012;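 active = B-score under library mean minus 4 SD, starting fluorescence ratio at most library mean plus 5 SD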;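 note: more negative B-score means stronger inhibition of thallium flux through KCNK3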
KCNQ1 act – potentiators or activators of KCNQ1 channel, primary screen, cell-based, thallium flux, high-throughput; CHO-K1 KCNQ1, thallium flux FluxOR fluorescence; active compounds read high; B-score at 10 µM; hit rate 0.35% among 310,000;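 active = fluorescence ratio B-score, a plate-corrected score, at least three library SD, with initial intensity B-score within 5 SD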
Target sequence (P51787 whole entry, looked up): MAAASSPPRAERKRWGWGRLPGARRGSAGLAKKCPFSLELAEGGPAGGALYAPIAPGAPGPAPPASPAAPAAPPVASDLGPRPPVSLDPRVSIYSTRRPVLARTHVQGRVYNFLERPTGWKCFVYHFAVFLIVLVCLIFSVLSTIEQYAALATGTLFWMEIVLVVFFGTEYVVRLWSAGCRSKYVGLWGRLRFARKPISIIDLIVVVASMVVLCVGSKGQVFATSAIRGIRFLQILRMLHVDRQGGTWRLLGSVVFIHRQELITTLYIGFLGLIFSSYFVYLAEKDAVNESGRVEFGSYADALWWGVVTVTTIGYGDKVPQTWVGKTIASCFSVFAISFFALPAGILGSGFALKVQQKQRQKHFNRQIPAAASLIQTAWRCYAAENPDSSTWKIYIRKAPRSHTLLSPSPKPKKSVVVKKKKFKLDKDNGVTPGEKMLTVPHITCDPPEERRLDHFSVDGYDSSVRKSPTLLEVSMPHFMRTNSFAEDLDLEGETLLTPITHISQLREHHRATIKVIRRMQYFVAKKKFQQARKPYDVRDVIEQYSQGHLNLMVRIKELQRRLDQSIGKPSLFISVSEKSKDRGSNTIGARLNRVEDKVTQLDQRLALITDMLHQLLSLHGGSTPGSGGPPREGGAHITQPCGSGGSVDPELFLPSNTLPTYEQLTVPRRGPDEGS
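Test system: CHO-K1 cells stably expressing KCNQ1 / Medium: assay buffer / Also added: depolarizing K+/Tl+ stimulus, K2SO4 and Tl2SO4 each 12.5 mM in 5x stock / Incubation: 90 min dye loading and 20 min compound exposure, both at room temperature / Signal: thallium influx via FluxOR fluorescence, kinetic imaging / Evaluation: B score of baseline-normalized fluorescence ratio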
KCNQ1 block – inhibitors of human KCNQ1 channel, primary screen, cell-based, thallium flux, high-throughput; Potassium voltage-gated channel subfamily KQT member 1 (Homo sapiens), P51787; CHO-K1 KCNQ1, FluxOR thallium flux fluorescence; active compounds read high; B-score at 10 µM; hit rate 1.3% among 310,000; AID 2642, 2010;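 active = compounds whose thallium flux B-score, printed positive for inhibition, exceeds three library SD while starting fluorescence stays within three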;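 note: channel opened by potassium depolarization with thallium stimulus after 20 min compound exposure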
KCNK9 block conf – KCNK9 potassium channel inhibitors, confirmation, HEK293 cells, thallium flux, duplicate; shares compounds with KCNK9 inh; FluxOR thallium flux fluorescence; hit rate 43% among 4,900; inhibition, % at 10 µM;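 active = thallium signal inhibited by more than 5 SD of the compound-free buffer control wells, on both duplicate plates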
Kir21 sel – mouse Kir2.1 channel inhibition, confirmation, selectivity assay for KCNK9 modulator project, cell-based, HEK293, thallium flux | hit rate 4% among 4,900 | inhibition, % at 10 µM | shares compounds with KCNK9 inh | Kir2.1 cells, FluxOR thallium flux fluorescence;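 active = thallium signal drop more than 5 SD beyond the mean of the no-compound control wells, seen in both duplicate plates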;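 note: signal is fluorescence rise after thallium addition divided by baseline fluorescence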
KCNK9 uninduced – thallium flux in non-induced HEK293 cells, confirmation, counter-screen for KCNK9 inhibitor project, cell-based, second counter screen, non-induced KCNK9-HEK293; shares compounds with KCNK9 inh; FluxOR thallium flux; inhibition, % at 10 µM; hit rate 40% among 4,900;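 active = thallium signal drop beyond 5 SD of the untreated control mean, on both duplicate plates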
Each line names hits and unclear results; the compound was inactive in the other large screens (follow-up assays come after a bar, where shown).

COC(=O)C1CCN(S(=O)(=O)c2ccc(NC(C)=O)cc2)CC1	none
CCOC(=O)C1(CCOc2ccccc2)CCN(Cc2cc(OC)ccc2OC)CC1	none | KCNK9 block conf inactive | Kir21 sel inactive | KCNK9 uninduced inactive
CSc1ccccc1NC(=O)CN(C)C(=O)Cc1c(F)cccc1Cl	none
O=C(Cc1ccccc1F)Nc1cc(Cl)ccc1N1CCCC1	none
Cc1ccc(/C=C(/NC(=O)c2ccccc2)C(=O)NC(Cc2c[nH]c3ccccc23)C(=O)O)cc1 (centres undefined)	none
O=C1c2ccccc2C(=O)N1CC#CCN1CCN(C(c2ccccc2)c2ccccc2)CC1	none | KCNK9 block conf inactive | Kir21 sel inactive | KCNK9 uninduced inactive
COc1ccc(N2CC(C(=O)N3CCN(S(=O)(=O)c4ccc(F)c(F)c4)CC3)CC2=O)c(OC)c1 (centres undefined)	none (no result: KCNK9 inh, hERG rescue, KCNQ1 act, KCNQ1 block)
O=C(Cc1ccc(Br)cc1)N1CCN(C(=O)c2ccco2)CC1	none
Cc1oc2cc3oc(=O)c(CCC(=O)NCc4ccccn4)c(C)c3cc2c1C	none
CN(CC(=O)NC(=O)NCc1ccccc1)Cc1cccc(Cl)c1Cl	none | KCNK9 block conf inactive | Kir21 sel inactive | KCNK9 uninduced 22%
O=C(Nc1ccccc1F)N1CCc2ccccc2C1	none
O=C(O)c1cccc(NS(=O)(=O)c2cc(S(=O)(=O)c3ccc(Cl)cc3)ccc2Cl)c1	none
CN(CC(=O)NCCCc1ccccc1)Cc1ccc(Br)cc1	none
CCCNC(=O)c1ccc2nc(-c3ccccc3)c(-c3ccccc3)nc2c1	none
CCOC(=O)c1oc2ccccc2c1COC(=O)CNC(=O)c1ccccc1OC	none
CCOc1cc(CNc2ccc3c(c2)OCCO3)cc(Br)c1OC	none | KCNK9 block conf inactive | Kir21 sel inactive | KCNK9 uninduced inactive
COc1cc(OC)c(C(=O)OCC(=O)Nc2ccccc2Cl)cc1OC	none
O=C(COC(=O)C1CCN(c2ccc(C(F)(F)F)cn2)CC1)c1ccccc1Cl	none
CCc1ccc(-c2nn(-c3ccccc3)cc2C2SCC(=O)N2Cc2ccco2)cc1 (centres undefined)	none | KCNK9 block conf inactive | Kir21 sel inactive | KCNK9 uninduced inactive
Cc1sc2nc(C3CC3)nc(SCC(=O)N3c4ccccc4CC3C)c2c1C (centres undefined)	none | KCNK9 block conf inactive | Kir21 sel inactive | KCNK9 uninduced inactive
CCN(C(=O)COC(=O)CN1C(=O)c2ccccc2C1=O)c1ccccc1	none (no result: KCNK9 inh, hERG rescue, KCNQ1 act, KCNQ1 block)
CC(=O)Nc1ccc(NC(=O)C(C)OC(=O)c2ccccc2NS(=O)(=O)c2cccs2)cc1 (centres undefined)	none
COc1ccccc1N(C)S(=O)(=O)c1ccc(C)c(C(=O)Nc2nccs2)c1	none
COc1ccc(C=O)cc1CSc1ncccc1C(=O)O	none
COc1cc(/C=C2\SC(=S)N(NS(=O)(=O)c3ccc(C)cc3)C2=O)cc(OC)c1OC	none | KCNK9 block conf inactive | Kir21 sel inactive | KCNK9 uninduced inactive
Cc1ccc(N2C(=O)C3C4C=CC(CC4)C3C2=O)c([N+](=O)[O-])c1 (centres undefined)	none
Cc1ccc2ccc(C(Nc3ccccn3)c3ccccc3)c(O)c2n1 (centres undefined)	none | KCNK9 block conf inactive | Kir21 sel inactive | KCNK9 uninduced inactive
CCNC(=S)N1CCN(Cc2ccc3c(c2)OCO3)CC1	none
N#CCN(CC#N)C(=O)C1c2ccccc2Oc2ccccc21	none
COc1ccc(C)cc1S(=O)(=O)N(CC(=O)NCc1ccc(Cl)cc1)Cc1ccccc1	KCNK9 inh -10 | KCNK9 block conf inactive | Kir21 sel inactive | KCNK9 uninduced 40%
Cc1cc(Cl)ccc1C(=O)C1CCCN(C(=O)c2cc(C(C)C)no2)C1 (centres undefined)	none | KCNK9 block conf inactive | Kir21 sel inactive | KCNK9 uninduced inactive
Clc1ccccc1-c1ccc(CN2CCN(c3ccccc3)CC2)o1	none | KCNK9 block conf inactive | Kir21 sel inactive | KCNK9 uninduced inactive
Cc1cc(/C=C2\SC(=S)N(C)C2=O)c(C)n1-c1ccccc1O	none
COC(=O)C1=NN(C(=O)c2cccc(Br)c2)C(O)(c2ccc(Cl)cc2)C1 (centres undefined)	hERG rescue 59, KCNQ1 act 82 | KCNK9 block conf inactive | Kir21 sel inactive | KCNK9 uninduced inactive
COCc1ccc(C(=O)N2CCCC(C(=O)c3ccc(SC)cc3)C2)s1 (centres undefined)	none | KCNK9 block conf inactive | Kir21 sel inactive | KCNK9 uninduced inactive
O=C(O)C1CCN(C(=O)CCN2C(=O)S/C(=C\c3ccccc3)C2=O)CC1	none
C=CCNc1nc(SC)nc2ccsc12	none
Cc1csc2nc(CSc3nc4ccccc4o3)c(Br)n12	KCNK9 inh -12 | KCNK9 block conf inactive | Kir21 sel inactive | KCNK9 uninduced 46%
N#Cc1nc(Cc2cccc3ccccc23)oc1NCc1ccco1	KCNK9 inh -11 | KCNK9 block conf 40% | Kir21 sel inactive | KCNK9 uninduced 38%
CCCc1cc(-c2nc(-c3ccc(Br)cc3)cs2)ccn1	KCNK9 inh -10 | KCNK9 block conf inactive | Kir21 sel inactive | KCNK9 uninduced 26%
Cc1c(N2C(=O)/C(=C/c3ccccc3)SC2=S)c(=O)n(-c2ccccc2)n1C	none | KCNK9 block conf inactive | Kir21 sel inactive | KCNK9 uninduced inactive
Cc1cc(Cl)cc2c(N=Nc3ccccc3C(=O)O)c(O)[nH]c12	none | KCNK9 block conf inactive | Kir21 sel inactive | KCNK9 uninduced inactive
c1ccc(CN2CCN(C(c3ccccc3)c3ccccc3)CC2)cc1	none
CC(OC(=O)c1cc(=O)[nH]c2ccccc12)C(=O)N1C(C)CCCC1C (centres undefined)	none (no result: KCNK9 inh, hERG rescue, KCNQ1 act, KCNQ1 block)

Bioassay records deposited in PubChem BioAssay by Johns Hopkins Ion Channel Center.
